Key:
MDA-MB-435 = assay: Antiproliferative activity against human MDA-MB-435 cells after 48 hrs by MTT assay; type: functional, cell-based; conditions: MDA-MB-435, 48 h
SK-MEL-5 = assay: Antiproliferative activity against human SK-MEL-5 cells after 48 hrs by MTT assay; type: functional, cell-based; conditions: SK-MEL-5, 48 h
SK-MEL-2 = assay: Antiproliferative activity against human SK-MEL-2 cells after 48 hrs by MTT assay; type: functional, cell-based; conditions: SK-MEL-2, 48 h
LOX IMVI = assay: Antiproliferative activity against human LOXIMVI cells after 48 hrs by MTT assay; type: functional, cell-based
UACC-62 = assay: Antiproliferative activity against human UACC62 cells after 48 hrs by MTT assay; type: functional, cell-based; conditions: UACC-62, 48 h
Malme-3M = assay: Antiproliferative activity against human MALME-3M cells after 48 hrs by MTT assay; type: functional, cell-based
UACC-257 = assay: Antiproliferative activity against human UACC257 cells after 48 hrs by MTT assay; type: functional, cell-based; conditions: UACC-257, 48 h
SK-MEL-28 = assay: Antiproliferative activity against human SK-MEL-28 cells after 48 hrs by MTT assay; type: functional, cell-based; conditions: SK-MEL-28, 48 h
SK-OV-3 = assay: Anticancer activity against human SKOV3 cells after 48 hrs by SRB assay; type: functional; conditions: SK-OV-3, 48 h
BT-549 = assay: Anticancer activity against human BT549 cells after 48 hrs by SRB assay; type: functional; conditions: BT-549, 48 h
Procedure, shortened: (§1)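 NCI five-dose screen. Cells in RPMI 1640 with 5% FBS and 2 mM L-glutamine, seeded at 5000–40,000 cells/well according to doubling time, then pre-incubated 24 h at 37 °C in 5% CO2. Drugs dissolved in DMSO, five concentrations by 10-fold or 1/2-log dilution. Cells fixed with TCA, SRB-stained, A515 read. IC50 solved from [(Ti−Tz)/(C−Tz)]×100 = 50.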

786-0 = assay: Anticancer activity against human 786-0 cells after 48 hrs by SRB assay; type: functional; conditions: 786-0, 48 h; procedure, shortened: as §1
[1] = read-out: LC50 (the source's name)

| Structure (SMILES) | IC50 (MDA-MB-435) | IC50 (SK-MEL-5) | IC50 (SK-MEL-2) | IC50 (LOX IMVI) | IC50 (UACC-62) | IC50 (Malme-3M) | IC50 (UACC-257) | IC50 (SK-MEL-28) | GI50 (SK-OV-3) | TGI (SK-OV-3) | CC50 (SK-OV-3; [1]) | GI50 (BT-549) | TGI (BT-549) | CC50 (BT-549; [1]) | GI50 (786-0) | TGI (786-0) | CC50 (786-0; [1]) |
| --- | --- | --- | --- | --- | --- | --- | --- | --- | --- | --- | --- | --- | --- | --- | --- | --- | --- |
| O=C(NCCNc1nccc(-c2c(-c3cccc(O)c3)nc3sccn23)n1)c1ccccc1 | 578 nM | 4150 nM | 2940 nM | 3220 nM | 211 nM | 205 nM | 489 nM | 336 nM | – | – | – | – | – | – | – | – | – |
| O=C(NCCNc1nccc(-c2c(-c3cccc(O)c3)nc3sccn23)n1)c1ccccc1O | 433 nM | 1220 nM | – | 2650 nM | 161 nM | 152 nM | 651 nM | 683 nM | 4310 nM | 39700 nM | > 100000 nM | 4740 nM | 34900 nM | > 100000 nM | 6250 nM | 43100 nM | > 100000 nM |
